Data: ChEMBL document CHEMBL4627283, “Discovery and optimization of 4-oxo-2-thioxo-thiazolidinones as NOD-like receptor (NLR) family, pyrin domain-containing protein 3 (NLRP3) inhibitors” (Bioorg Med Chem Lett, 2020)
Calls of active or inactive are those of the source. The rule behind the calls is not given here.

Experiments:
[1] = target: T1, NACHT, LRR and PYD domains-containing protein 3 (Homo sapiens, UniProt Q96P20); experiment: Inhibition of NLRP3 inflammasome (unknown origin) activation in LPS-primed bone marrow derived macrophage cells assessed as effect on IL-1beta production in presence of nigericin by ELISA
Outline: (§1)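 BMDMs pretreated with varied doses of compound, then LPS-primed and stimulated with nigericin; IL-1β in supernatant by ELISA, normalized to DMSO-treated control; IC50 given as mean ± SD.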

[2] = target: Cystic fibrosis transmembrane conductance regulator (Homo sapiens) (UniProt P13569); experiment: Inhibition of CFTR in human HT-29 cells assessed as effect on intracellular chloride efflux at 20 uM relative to control; format: cell-based
[3] = target: T1, NACHT, LRR and PYD domains-containing protein 3; experiment: Inhibition of NLRP3 inflammasome (unknown origin) activation in LPS-primed bone marrow derived macrophage cells at 10 uM in presence of mono sodium urate relative to control
Homo sapiens = species on record: Homo sapiens; experiment: Selectivity index, ratio of inhibition of NLRP3 inflammasome (unknown origin) activation in bone marrow derived macrophage cells at 10 uM to inhibition of CFTR in human HT-29 cells at 20 uM; format: cell-based
Outline: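 Selectivity index: % NLRP3 inhibition in BMDMs at 10 μM divided by % CFTR inhibition in HT29 cells at 20 μM.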

[4] = Half life in human liver microsomes in presence of NADPH; format: ADME, Microsome
Outline: (§2)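 Stability in human and mouse liver microsomes incubated with an NADPH regenerating system; half-life (min) and hepatic clearance (mL/min/kg) determined.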

[5] = Clearance in human liver microsomes in presence of NADPH; format: ADME, Microsome; outline: as §2
[6] = Half life in mouse liver microsomes in presence of NADPH; format: ADME, Microsome; outline: as §2
[7] = Clearance in mouse liver microsomes in presence of NADPH; format: ADME, Microsome; outline: as §2
[8] = target: T1, NACHT, LRR and PYD domains-containing protein 3; experiment: Inhibition of NLRP3 inflammasome (unknown origin) activation in LPS-primed bone marrow derived macrophages assessed as inhibition of IL-1beta secretion at 5 uM in presence of nigericin by ELISA; settings: TDE = time-dependent effect
Outline: (§3)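 LPS-primed BMDMs treated with compound (5 μM) and stimulated with nigericin (10 µM), ATP (2.5 mM) or MSU (150 µg/mL), over a time course or at increasing agonist doses; secreted IL-1β by ELISA.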

[9] = target: T1, NACHT, LRR and PYD domains-containing protein 3; experiment: Inhibition of NLRP3 inflammasome (unknown origin) activation in bone marrow derived macrophage cells assessed as effect on ATP-induced TNF-alpha secretion at 5 uM by ELISA
Outline: (§4)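 LPS-primed BMDMs given compound (5 μM), then nigericin (10 µM), ATP (2.5 mM) or MSU (150 µg/mL); TNF-α in supernatant measured by ELISA.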

[10] = target: T1, NACHT, LRR and PYD domains-containing protein 3; experiment: Inhibition of NLRP3 inflammasome (unknown origin) activation in LPS-primed bone marrow derived macrophages assessed as inhibition of IL-1beta secretion in presence of ATP by ELISA; outline: as §3
[11] = target: T1, NACHT, LRR and PYD domains-containing protein 3; experiment: Inhibition of NLRP3 inflammasome (unknown origin) activation in LPS-primed bone marrow derived macrophages assessed as inhibition of IL-1beta secretion at 5 uM in presence of ATP by ELISA; settings: TDE = time-dependent effect; outline: as §3
[12] = target: T1, NACHT, LRR and PYD domains-containing protein 3; experiment: Inhibition of NLRP3 inflammasome (unknown origin) activation in bone marrow derived macrophage cells assessed as effect on nigericin-induced TNF-alpha secretion at 5 uM by ELISA; outline: as §4
[13] = Oral bioavailability in Sprague-Dawley rat administered as single dose; format: ADME, organism-based; settings: in vivo
Outline: (§5)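 Sprague-Dawley rats given a single intravenous or oral dose; pharmacokinetic parameters (half-life, AUC, bioavailability) derived from the plasma profile.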

Mus musculus [14] = experiment: In vivo inhibition of NLRP3 inflammasome activation in mouse model of cryopyrin-associated auto-inflammatory syndrome; format: functional, organism-based
[15] = target: T1, NACHT, LRR and PYD domains-containing protein 3; experiment: Inhibition of NLRP3 inflammasome (unknown origin) activation in LPS-primed bone marrow derived macrophages assessed as inhibition of IL-1beta secretion at 5 uM in presence of mono sodium urate by ELISA; settings: TDE = time-dependent effect; outline: as §3
[16] = target: T2, Interferon-inducible protein AIM2 (Homo sapiens) (UniProt O14862); experiment: Inhibition of AIM2 inflammasome (unknown origin) activation in bone marrow derived macrophages assessed as inhibition of poly(dA:dT)-induced IL-1beta secretion at 5 uM by ELISA
T2 sequence (whole entry): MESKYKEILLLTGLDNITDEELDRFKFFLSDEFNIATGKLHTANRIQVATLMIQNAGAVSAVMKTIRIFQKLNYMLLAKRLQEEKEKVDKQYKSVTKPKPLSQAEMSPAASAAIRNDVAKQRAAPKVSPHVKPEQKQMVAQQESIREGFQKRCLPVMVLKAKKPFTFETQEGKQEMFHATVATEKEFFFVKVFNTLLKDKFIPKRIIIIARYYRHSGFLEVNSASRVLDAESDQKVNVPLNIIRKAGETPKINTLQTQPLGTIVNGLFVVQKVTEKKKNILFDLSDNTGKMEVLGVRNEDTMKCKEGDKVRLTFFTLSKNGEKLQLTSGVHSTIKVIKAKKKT
Outline: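 LPS-primed BMDMs treated with compound (5 μM), then transfected with poly(dA:dT) (0.5 µg/ml) using Lipofectamine for various times; supernatant IL-1β by ELISA.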

Mus musculus [17] = species on record: Mus musculus; experiment: Reversal of NLRP3 mediated metabolic disorder in mouse model of diabetes; format: functional, organism-based
[18] = target: T1, NACHT, LRR and PYD domains-containing protein 3; experiment: Inhibition of NLRP3 inflammasome (unknown origin) activation in LPS-primed bone marrow derived macrophages assessed as inhibition of IL-1beta secretion in presence of nigericin by ELISA; outline: as §1
[19] = target: NLR family CARD domain-containing protein 4 (Homo sapiens) (UniProt Q9NPP4); experiment: Inhibition of NLRC4 inflammasome (unknown origin) activation in bone marrow derived macrophages assessed as inhibition of Salmonella-induced IL-1beta secretion at 5 uM by ELISA
Outline: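 LPS-primed BMDMs treated with compound (5 μM), then infected with Salmonella typhimurium for different times; supernatant IL-1β by ELISA.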

[20] = target: T1, NACHT, LRR and PYD domains-containing protein 3; experiment: Inhibition of NLRP3 inflammasome (unknown origin) activation in LPS-primed bone marrow derived macrophages assessed as inhibition of IL-1beta secretion in presence of mono sodium urate by ELSIA; outline: as §3
[21] = target: T1, NACHT, LRR and PYD domains-containing protein 3; experiment: Inhibition of NLRP3 inflammasome (unknown origin) activation in bone marrow derived macrophage cells assessed as effect on mono sodium urate-induced TNF-alpha secretion at 5 uM by ELISA; outline: as §4
[22] = AUC in po or iv qd dosed Sprague-Dawley rat; format: ADME, organism-based; settings: in vivo; outline: as §5

Chain of Cystic fibrosis transmembrane conductance regulator (Homo sapiens) (P13569 whole entry, looked up, the tested form may be a part): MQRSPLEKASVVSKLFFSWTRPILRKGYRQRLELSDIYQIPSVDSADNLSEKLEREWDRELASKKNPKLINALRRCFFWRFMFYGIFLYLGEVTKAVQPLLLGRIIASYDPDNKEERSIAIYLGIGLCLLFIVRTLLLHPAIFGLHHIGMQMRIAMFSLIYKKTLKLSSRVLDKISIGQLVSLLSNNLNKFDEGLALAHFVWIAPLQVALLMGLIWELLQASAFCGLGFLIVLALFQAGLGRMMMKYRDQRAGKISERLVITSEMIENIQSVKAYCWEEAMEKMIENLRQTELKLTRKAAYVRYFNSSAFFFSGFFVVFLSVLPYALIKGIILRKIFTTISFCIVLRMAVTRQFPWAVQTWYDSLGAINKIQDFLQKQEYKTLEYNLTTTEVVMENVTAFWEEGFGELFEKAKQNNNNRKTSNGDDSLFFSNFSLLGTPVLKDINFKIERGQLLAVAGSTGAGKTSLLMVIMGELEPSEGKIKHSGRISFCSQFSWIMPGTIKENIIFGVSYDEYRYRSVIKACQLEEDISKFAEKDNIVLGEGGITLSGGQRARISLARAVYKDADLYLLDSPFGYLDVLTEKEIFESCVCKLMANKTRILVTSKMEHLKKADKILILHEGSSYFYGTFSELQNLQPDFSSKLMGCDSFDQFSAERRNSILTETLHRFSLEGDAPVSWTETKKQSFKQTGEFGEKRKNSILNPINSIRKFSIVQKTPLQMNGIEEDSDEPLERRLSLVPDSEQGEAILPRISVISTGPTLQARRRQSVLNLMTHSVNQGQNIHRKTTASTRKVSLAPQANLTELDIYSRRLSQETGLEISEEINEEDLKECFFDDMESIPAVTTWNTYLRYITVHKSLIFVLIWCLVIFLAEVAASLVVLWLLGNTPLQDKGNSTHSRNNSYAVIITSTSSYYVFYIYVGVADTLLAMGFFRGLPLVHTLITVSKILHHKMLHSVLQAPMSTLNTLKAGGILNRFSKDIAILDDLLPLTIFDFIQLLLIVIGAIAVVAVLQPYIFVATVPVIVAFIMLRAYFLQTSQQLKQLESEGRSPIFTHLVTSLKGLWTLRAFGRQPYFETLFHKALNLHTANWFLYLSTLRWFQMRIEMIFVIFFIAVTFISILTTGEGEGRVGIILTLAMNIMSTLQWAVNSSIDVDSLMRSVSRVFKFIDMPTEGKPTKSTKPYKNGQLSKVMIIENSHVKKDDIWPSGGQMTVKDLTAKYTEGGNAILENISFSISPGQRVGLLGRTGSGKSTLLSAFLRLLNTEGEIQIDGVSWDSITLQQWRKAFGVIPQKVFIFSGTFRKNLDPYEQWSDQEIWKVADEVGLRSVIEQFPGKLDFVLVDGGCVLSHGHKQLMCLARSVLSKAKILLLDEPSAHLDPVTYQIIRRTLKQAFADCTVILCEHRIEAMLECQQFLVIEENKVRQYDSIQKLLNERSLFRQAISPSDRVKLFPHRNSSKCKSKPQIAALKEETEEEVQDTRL
T1 sequence (Q96P20 whole entry, the tested form may be a part): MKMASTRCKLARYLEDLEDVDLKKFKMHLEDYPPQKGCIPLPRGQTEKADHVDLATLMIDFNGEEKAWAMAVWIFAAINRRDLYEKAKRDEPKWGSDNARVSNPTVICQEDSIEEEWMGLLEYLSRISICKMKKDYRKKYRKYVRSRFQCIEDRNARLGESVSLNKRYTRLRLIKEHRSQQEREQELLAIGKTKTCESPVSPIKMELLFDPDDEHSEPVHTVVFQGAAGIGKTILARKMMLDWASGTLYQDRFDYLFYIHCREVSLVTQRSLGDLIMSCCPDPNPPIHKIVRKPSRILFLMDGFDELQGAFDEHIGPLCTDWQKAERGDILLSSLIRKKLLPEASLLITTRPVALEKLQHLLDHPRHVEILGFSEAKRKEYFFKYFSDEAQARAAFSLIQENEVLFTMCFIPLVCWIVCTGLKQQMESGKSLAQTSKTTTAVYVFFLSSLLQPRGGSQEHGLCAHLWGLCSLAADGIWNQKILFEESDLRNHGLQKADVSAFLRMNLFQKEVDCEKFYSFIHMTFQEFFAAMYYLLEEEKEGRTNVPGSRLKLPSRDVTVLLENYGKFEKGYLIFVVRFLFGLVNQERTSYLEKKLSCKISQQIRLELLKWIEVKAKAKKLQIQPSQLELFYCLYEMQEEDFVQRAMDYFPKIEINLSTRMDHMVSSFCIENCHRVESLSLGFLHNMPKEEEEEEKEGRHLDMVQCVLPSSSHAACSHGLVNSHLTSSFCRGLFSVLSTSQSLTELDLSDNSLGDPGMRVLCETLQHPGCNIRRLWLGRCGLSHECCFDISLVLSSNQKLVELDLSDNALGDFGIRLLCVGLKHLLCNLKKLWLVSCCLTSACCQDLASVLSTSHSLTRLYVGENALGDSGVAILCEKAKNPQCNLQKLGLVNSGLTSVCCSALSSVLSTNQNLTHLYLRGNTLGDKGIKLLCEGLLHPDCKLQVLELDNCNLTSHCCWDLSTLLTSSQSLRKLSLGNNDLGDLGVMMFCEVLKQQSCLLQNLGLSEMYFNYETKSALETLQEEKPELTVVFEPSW
Chain of NLR family CARD domain-containing protein 4 (Homo sapiens) (Q9NPP4 whole entry, the tested form may be a part): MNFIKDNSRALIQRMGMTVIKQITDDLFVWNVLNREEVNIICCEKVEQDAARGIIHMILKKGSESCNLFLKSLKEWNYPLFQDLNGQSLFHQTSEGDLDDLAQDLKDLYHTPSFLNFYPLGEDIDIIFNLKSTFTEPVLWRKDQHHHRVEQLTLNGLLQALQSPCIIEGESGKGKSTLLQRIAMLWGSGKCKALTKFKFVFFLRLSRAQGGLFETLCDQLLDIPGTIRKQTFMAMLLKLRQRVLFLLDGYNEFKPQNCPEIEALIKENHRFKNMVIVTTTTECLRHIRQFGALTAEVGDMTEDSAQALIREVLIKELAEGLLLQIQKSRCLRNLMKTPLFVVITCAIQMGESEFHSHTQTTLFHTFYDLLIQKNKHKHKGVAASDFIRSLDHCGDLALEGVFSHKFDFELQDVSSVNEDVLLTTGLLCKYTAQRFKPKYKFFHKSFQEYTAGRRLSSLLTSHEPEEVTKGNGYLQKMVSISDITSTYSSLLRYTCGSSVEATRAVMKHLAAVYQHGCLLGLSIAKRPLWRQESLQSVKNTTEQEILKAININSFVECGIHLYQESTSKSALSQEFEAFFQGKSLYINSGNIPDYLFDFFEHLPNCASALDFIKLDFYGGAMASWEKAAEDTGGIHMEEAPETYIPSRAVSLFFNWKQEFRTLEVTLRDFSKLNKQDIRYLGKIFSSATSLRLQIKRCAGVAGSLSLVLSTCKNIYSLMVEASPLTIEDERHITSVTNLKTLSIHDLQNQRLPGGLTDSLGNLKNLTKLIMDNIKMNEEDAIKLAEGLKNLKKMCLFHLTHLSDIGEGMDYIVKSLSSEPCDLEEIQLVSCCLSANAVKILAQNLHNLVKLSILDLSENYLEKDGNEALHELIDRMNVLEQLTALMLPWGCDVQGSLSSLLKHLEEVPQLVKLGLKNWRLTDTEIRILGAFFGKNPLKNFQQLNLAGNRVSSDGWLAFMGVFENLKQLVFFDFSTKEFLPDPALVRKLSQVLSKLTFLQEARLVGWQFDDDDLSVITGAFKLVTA

SMILES	IC50 [1] [µM]	inhibition [2] [%]	inhibition [3] [%]	Selectivity Index (Homo sapiens)	half-life [4] [min]	CLhep predicted [5] [mL/min/kg]	half-life [6] [min]	CLhep predicted [7] [mL/min/kg]	other results
O=C1S/C(=C\c2ccc(-c3nnn[nH]3)cc2)C(=O)N1Cc1cccc(C(F)(F)F)c1	5.61	> 10	63	–	–	–	–	–	–
O=C(c1ccc(/C=C2\SC(=S)N(c3cccc(C(F)(F)F)c3)C2=O)cc1)N1CCOCC1	2.74	74	81	1.09	> 145	< 4.7	> 145	< 20.7	–
O=C1/C(=C/c2ccc(-c3nnn[nH]3)cc2)SC(=S)N1Cc1cccc(C(F)(F)F)c1	5.58	–	67	–	–	–	–	–	–
CN1CCN(C(=O)c2ccc(/C=C3\SC(=S)N(c4cccc(C(F)(F)F)c4)C3=O)cc2)CC1	2.69	77	81	1.05	15.6	15.3	1.7	86.6	–
O=C(O)c1ccc(/C=C2\SC(=O)N(Cc3cccc(C(F)(F)F)c3)C2=O)cc1	5.96	23	67	–	–	–	–	–	–
O=C(O)c1ccc(/C=C2\SC(=S)N(Cc3ccc(-c4ccccc4)cc3)C2=O)cc1	7.63	11	73	–	–	–	–	–	–
O=C(O)c1ccc(/C=C2\SC(=S)N(Cc3cccnc3)C2=O)cc1	6.27	> 10	63	–	–	–	–	–	–
CN1CCN(C(=O)c2ccc(/C=C3\SC(=S)N(Cc4cccc(C(F)(F)F)c4)C3=O)cc2)CC1	> 10	10	35	–	–	–	–	–	–
O=C(O)c1ccc(/C=C2\SC(=S)N(CCc3cccc(C(F)(F)F)c3)C2=O)cc1	5.91	> 10	74	–	–	–	–	–	–
O=C(Nc1ccccc1)c1ccc(/C=C2\SC(=S)N(c3cccc(C(F)(F)F)c3)C2=O)cc1	> 10	27	32	1.19	–	–	–	–	–
O=C(O)c1ccc(/C=C2\SC(=S)N(Cc3cccc(C(F)(F)F)c3)C2=O)cc1	2.4	–	83	–	> 145	< 4.7	> 145	< 20.7	inhibition [8]: Tde; inhibition [9]: inactive; inhibition [10]: Dose-dependent effect; inhibition [11]: Tde; inhibition [12]: inactive; bioavailability [13]: 27%; inhibition (Mus musculus [14]): Active; inhibition [15]: Tde; inhibition [16]: inactive; Activity (Mus musculus [17]): Active; inhibition [18]: Dose-dependent effect; inhibition [19]: inactive; inhibition [20]: Dose-dependent effect; inhibition [21]: inactive; AUC [22]: 1930 ng·h/mL
O=C(c1ccc(/C=C2\SC(=S)N(c3cccc(C(F)(F)F)c3)C2=O)cc1)N1CCC(O)CC1	2.44	72	80	1.11	44.1	10.3	4	82.4	–
